How the values were obtained:
[1] = tested on: S. aureus bacterial strain ATCC25923; test: In vivo hernia mesh infection model; parameters: species or system New Zealand white rabbits; details: rabbit, 14 days after surgery
Method in brief: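 Rabbit mesh-implant infection model; anaesthesia im 15 min pre-surgery with ketamine (70 mg kg), diazepam and chlorpromazine (1.5 mg kg⁻¹ each). S. aureus ATCC25923 was grown on LB agar 24 h, 37 °C, then overnight in LB and diluted in 0.9 % saline to a target 10^6 CFU.mL⁻¹. At 14 days animals were xylazine-sedated (im), CO₂-euthanised; implant fragments examined by light microscopy and SEM.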

[2] = tested on: S. aureus; test: Resistance acquisition assay; format: cell-based, Staphylococcus aureus; details: second assay, concentration kept constant (half of the initial MIC), 30 days

Question: `[H]/N=C(\N/C(=N/[H])NCCCCCCNC(=N)NC(=N)Nc1ccc(Cl)cc1)Nc1ccc(Cl)cc1` [CHX, Chlorhexidine] was tested. Which “inflammatory reaction (histology)” value [1] did it give?
Answer: The value was “moderate inflammatory reaction”.

Question: What about the “macroscopic observations at necropsy compared with uncoated mesh” value [1] of the same compound?
Answer: Its value is “less purulent material, weak hypervascularization, and better tissue integration”.

Question: What about the “skin fistula, necrosis, or edema at necropsy” value ([1]; n = 7 per group) of the same compound?
Answer: The value was “no animal developed skin fistula, necrosis, or edema”.

Question: And the “bacteria presence in tissue (histology, S. aureus immunolabeling)” value ([1]; qualitative)?
Answer: The value was “not recorded or noticeably reduced”.

Question: Which “increase of relative MIC” value [2] does the source give for `CN(C)[C@@H]1C(O)=C(C(N)=O)C(=O)[C@@]2(O)C(O)=C3C(=O)c4c(O)cccc4[C@@](C)(O)[C@H]3C[C@@H]12` [tetracycline] here?
Answer: Its value is “around 3 times”.

Question: Which “increase of relative MIC” value [2] does the source give for Poly(L-arginine) [PAR30] here?
Answer: The value was “strongly stable”.
